Data set [1] can be described thus: melting temperature; fluorescence melt of hairpins on a sequencing array, two-state fit, raised by 9.35 °C to match UV melts. The conditions noted are these: sodium 0.088 M. A digest of the protocol: (§1)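 Library hairpins on a sequenced MiSeq flow cell carried annealed Cy3 and quencher oligos, and their Cy3 fluorescence was imaged in 50 mM Na-HEPES pH 8.0 with 25 mM NaCl, in 2.5 °C steps up to 60 °C. Signals were normalised to Cy3 before quenching and to control constructs. Melting temperature and folding enthalpy were obtained from bootstrapped two-state fits, combined by inverse-variance weighting across four replicates, and the fitted temperatures were then raised by 9.35 °C to match UV melts.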

Data set [2] in a line: folding enthalpy; higher = less favourable; fluorescence melt of hairpins on a sequencing array, two-state fit. The conditions noted are these: sodium 0.088 M. Summed up:
as §1

In the case of GCGCTGCGAAAGCAATGC ((..(((....)))..)), the Tm in data set [1] was 47.8 °C. The folding enthalpy in data set [2] is -18 kcal/mol.
As for GCGCTGCGAAAGCATAGC ((..(((....)))..)), the Tm in data set [1] amounted to 52.7 °C. Further, the folding enthalpy in data set [2] is -22.7 kcal/mol.
On to GCGCTGCGAAAGCATGGC ((..(((....)))..)), for which, in data set [1], the Tm was determined as 43.6 °C. The folding enthalpy in data set [2] is -19.4 kcal/mol.
Turning to GCGCTGCGAAAGCATTGC ((..(((....)))..)), the Tm in data set [1] was 41.1 °C. For the same sequence, in data set [2], the folding enthalpy was -17.2 kcal/mol.
For GCGCTGCGAAAGCCTCGC (((..((....))..))) the same measures were 47.6 °C and -22 kcal/mol.
For the sequence GCGCTGCGAAAGCGGAGC ((.(.((....)).).)), in data set [1], the Tm worked out at 63.3 °C. For the same sequence, the folding enthalpy in data set [2] was -21.4 kcal/mol.
Consider GCGCTGCGAAAGCTGAGC ((.(.((....)).).)), for which, in data set [1], the Tm turned out to be 57.6 °C. Besides, the folding enthalpy in data set [2] is -21.2 kcal/mol.
Turning to GCGCTGCGAAAGCTTCGC (((..((....))..))), in data set [1], the Tm was 54.9 °C. The folding enthalpy in data set [2] was -20.6 kcal/mol.
With GCGCTGTCGAAAGACCGC (((..(((....)))))), the Tm in data set [1] was determined as 52.3 °C. Further, in data set [2], the folding enthalpy is -22.8 kcal/mol.
On to GCGCTTCGAAAGAACGC (((.(((....)))))), for which the Tm in data set [1] came out at 53.1 °C. Besides, the folding enthalpy in data set [2] is -32.9 kcal/mol.
As to GCGGAAAACCGC ((((....)))), the Tm in data set [1] is 49.8 °C. Moreover, the folding enthalpy in data set [2] was -16.3 kcal/mol.
With GCGGAAGAAATTCCGC ((((((....)))))), in data set [1], the Tm amounted to 61.8 °C. Further, the folding enthalpy in data set [2] was -34.9 kcal/mol.
Take GCGGAAGCCCGC ((((....)))): the Tm in data set [1] stood at 57.3 °C. Also, in data set [2], the folding enthalpy is -14 kcal/mol.
Turning to GCGGAAGGAAACTTTCGC (((.(((....))).))), the Tm in data set [1] is 53 °C. The folding enthalpy in data set [2] is -36.1 kcal/mol.
The like results for GCGGAATGCCGC ((((....)))) were, in that order, 53 °C and -24.3 kcal/mol.
As to GCGGACATCCGC ((((....)))), the Tm in data set [1] stood at 56.5 °C. For the same sequence, the folding enthalpy in data set [2] is -22.5 kcal/mol.
GCGGACCCGAAAGGGCGC (((..(((....)))))): the Tm in data set [1] worked out at 59.5 °C. Also, in data set [2], the folding enthalpy is -18 kcal/mol.
GCGGACGAAAGTCGACGC ((((((....)))..))): the Tm in data set [1] was 54.8 °C. Moreover, the folding enthalpy in data set [2] was -27.3 kcal/mol.
Take GCGGACGCGAAAGCGCGC (((..(((....)))))): the Tm in data set [1] was determined as 62 °C. For the same sequence, in data set [2], the folding enthalpy is -17.1 kcal/mol.
The like results for GCGGACGGAAACGTTCGC (((.(((....))).))) were, in that order, 64.2 °C and -44.9 kcal/mol.
With GCGGACTCGAAAGAGCGC (((..(((....)))))), in data set [1], the Tm came out at 51 °C. In addition, the folding enthalpy in data set [2] is -22.9 kcal/mol.
For GCGGACTGCCGC ((((....)))) the same measures were 54.5 °C and -24.5 kcal/mol.
Take GCGGAGAACCGC ((((....)))): the Tm in data set [1] was found to be 51.1 °C. The folding enthalpy in data set [2] was -22.7 kcal/mol.
Consider GCGGAGACCGC ((((...)))), for which the Tm in data set [1] was determined as 53.2 °C. For the same sequence, the folding enthalpy in data set [2] is -24.4 kcal/mol.
As to GCGGAGCGAAAGCCCGGC ((.(.((....)).).)), the Tm in data set [1] turned out to be 53.5 °C. In data set [2], the folding enthalpy was -10.5 kcal/mol.
As for GCGGAGCGAAAGCTCGGC ((.((((....)))).)), in data set [1], the Tm is 65.1 °C. In addition, in data set [2], the folding enthalpy was -17.8 kcal/mol.
With GCGGAGCGAAAGCTGTGC ((..(((....)))..)), the Tm in data set [1] is 51 °C. In data set [2], the folding enthalpy is -14.2 kcal/mol.
GCGGAGGCCCGC ((((....)))): in data set [1], the Tm came to 53.8 °C. Besides, the folding enthalpy in data set [2] is -17.4 kcal/mol.
With GCGGAGGGAAACCCCCAC (.((.((....)).)).), in data set [1], the Tm was 22.4 °C. Further, the folding enthalpy in data set [2] was -7.96 kcal/mol.
As to GCGGAGGGAAACCTCCAC (.(((((....))))).), the Tm in data set [1] came out at 45.7 °C. Moreover, the folding enthalpy in data set [2] was -15.4 kcal/mol.
GCGGAGGGAAACCTCTGC ((.((((....)))).)): in data set [1], the Tm stood at 58.2 °C. The folding enthalpy in data set [2] was -40.3 kcal/mol.
